# ChEMBL document CHEMBL4689842, “EUbOPEN Chemogenomics Library wave 1” (2021)
# Tested on: Fibroblast
# Assay: Multiplex assay against human fibroblast
# Assay type: toxicity, cell-based
# Outline: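 Per cents of healthy-nucleus cells form the tubulin, mitochondrial-mass and membrane-permeability phenotype values. Live cells were stained at seeding with Hoechst33342, BioTracker Green Microtubule Cytoskeleton Dye, MitoTracker Red and Annexin V Alexa Fluor 680. After compound addition they were imaged on a CQ1 microscope at 37°C and 5% CO2, and CellPathfinder machine-learning gating split them into Hoechst high-intensity objects or normal cells, normal cells into healthy, pyknosed or fragmented nuclei, and pyknosed cells into mitotic or apoptotic.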
# [1] = 12 h, 1 µM, compound concentration 1 uM, replicate 1
# [2] = 12 h, 1 µM, compound concentration 1 uM, replicate 2
# [3] = 12 h, 10 µM, compound concentration 10 uM, replicate 1
# [4] = 12 h, 10 µM, compound concentration 10 uM, replicate 2
# [5] = 24 h, 1 µM, compound concentration 1 uM, replicate 1
# [6] = 24 h, 1 µM, compound concentration 1 uM, replicate 2
# [7] = 24 h, 10 µM, compound concentration 10 uM, replicate 1
# [8] = 24 h, 10 µM, compound concentration 10 uM, replicate 2
# [9] = 48 h, 1 µM, compound concentration 1 uM, replicate 1
# [10] = 48 h, 1 µM, compound concentration 1 uM, replicate 2
# [11] = 48 h, 10 µM, compound concentration 10 uM, replicate 1
# [12] = 48 h, 10 µM, compound concentration 10 uM, replicate 2
smiles,measurement,setting,value
CNC(=O)Nc1ccc(-c2nc(N3CC4CCC(C3)O4)c3cnn(C4CCC5(CC4)OCCO5)c3n2)cc1,Population Apoptotic (%),[1],47%
same,Population Fragmented Nuclei (%),[1],38%
same,Population Healthy Nuclei (%),[1],32%
same,Population Hoechst High Intensity Objects (%),[1],14%
same,Population Membrane Permeable-Phenotype (%),[1],29%
same,Population Mitochondria Different-Phenotype (%),[1],4%
same,Population Mitotic Cells (%),[1],52%
same,Population Normal (%),[1],85%
same,Population Pyknosed Nuclei (%),[1],28%
same,Population Tubulin-Different-Phenotype (%),[1],54%
same,Total Cell Count,[1],85
same,Population Apoptotic (%),[2],0%
same,Population Fragmented Nuclei (%),[2],28%
same,Population Healthy Nuclei (%),[2],55%
same,Population Hoechst High Intensity Objects (%),[2],10%
same,Population Membrane Permeable-Phenotype (%),[2],5%
same,Population Mitochondria Different-Phenotype (%),[2],13%
same,Population Mitotic Cells (%),[2],100%
same,Population Normal (%),[2],89%
same,Population Pyknosed Nuclei (%),[2],16%
same,Population Tubulin-Different-Phenotype (%),[2],18%
same,Total Cell Count,[2],54
same,Population Apoptotic (%),[3],50%
same,Population Fragmented Nuclei (%),[3],28%
same,Population Healthy Nuclei (%),[3],29%
same,Population Hoechst High Intensity Objects (%),[3],16%
same,Population Membrane Permeable-Phenotype (%),[3],30%
same,Population Mitochondria Different-Phenotype (%),[3],15%
same,Population Mitotic Cells (%),[3],50%
same,Population Normal (%),[3],83%
same,Population Pyknosed Nuclei (%),[3],41%
same,Population Tubulin-Different-Phenotype (%),[3],96%
same,Total Cell Count,[3],104
same,Population Apoptotic (%),[4],25%
same,Population Fragmented Nuclei (%),[4],13%
same,Population Healthy Nuclei (%),[4],54%
same,Population Hoechst High Intensity Objects (%),[4],6%
same,Population Membrane Permeable-Phenotype (%),[4],36%
same,Population Mitochondria Different-Phenotype (%),[4],75%
same,Population Mitotic Cells (%),[4],75%
same,Population Normal (%),[4],93%
same,Population Pyknosed Nuclei (%),[4],32%
same,Total Cell Count,[4],107
same,Population Apoptotic (%),[5],38%
same,Population Fragmented Nuclei (%),[5],30%
same,Population Healthy Nuclei (%),[5],33%
same,Population Hoechst High Intensity Objects (%),[5],20%
same,Population Membrane Permeable-Phenotype (%),[5],25%
same,Population Mitochondria Different-Phenotype (%),[5],10%
same,Population Mitotic Cells (%),[5],61%
same,Population Normal (%),[5],79%
same,Population Pyknosed Nuclei (%),[5],35%
same,Population Tubulin-Different-Phenotype (%),[5],60%
same,Total Cell Count,[5],74
same,Population Apoptotic (%),[6],25%
same,Population Fragmented Nuclei (%),[6],19%
same,Population Healthy Nuclei (%),[6],64%
same,Population Hoechst High Intensity Objects (%),[6],18%
same,Population Membrane Permeable-Phenotype (%),[6],8%
same,Population Mitochondria Different-Phenotype (%),[6],6%
same,Population Mitotic Cells (%),[6],75%
same,Population Normal (%),[6],81%
same,Population Pyknosed Nuclei (%),[6],16%
same,Population Tubulin-Different-Phenotype (%),[6],23%
same,Total Cell Count,[6],55
same,Population Apoptotic (%),[7],77%
same,Population Fragmented Nuclei (%),[7],28%
same,Population Healthy Nuclei (%),[7],35%
same,Population Hoechst High Intensity Objects (%),[7],18%
same,Population Membrane Permeable-Phenotype (%),[7],25%
same,Population Mitochondria Different-Phenotype (%),[7],37%
same,Population Mitotic Cells (%),[7],22%
same,Population Normal (%),[7],81%
same,Population Pyknosed Nuclei (%),[7],35%
same,Population Tubulin-Different-Phenotype (%),[7],88%
same,Total Cell Count,[7],93
same,Population Apoptotic (%),[8],41%
same,Population Fragmented Nuclei (%),[8],8%
same,Population Healthy Nuclei (%),[8],42%
same,Population Hoechst High Intensity Objects (%),[8],6%
same,Population Membrane Permeable-Phenotype (%),[8],44%
same,Population Mitochondria Different-Phenotype (%),[8],84%
same,Population Mitotic Cells (%),[8],58%
same,Population Normal (%),[8],93%
same,Population Pyknosed Nuclei (%),[8],49%
same,Population Tubulin-Different-Phenotype (%),[8],96%
same,Total Cell Count,[8],90
same,Population Apoptotic (%),[9],33%
same,Population Fragmented Nuclei (%),[9],42%
same,Population Healthy Nuclei (%),[9],37%
same,Population Hoechst High Intensity Objects (%),[9],19%
same,Population Membrane Permeable-Phenotype (%),[9],13%
same,Population Mitochondria Different-Phenotype (%),[9],8%
same,Population Mitotic Cells (%),[9],66%
same,Population Normal (%),[9],80%
same,Population Pyknosed Nuclei (%),[9],19%
same,Population Tubulin-Different-Phenotype (%),[9],43%
same,Total Cell Count,[9],76
same,Population Apoptotic (%),[10],75%
same,Population Fragmented Nuclei (%),[10],33%
same,Population Healthy Nuclei (%),[10],61%
same,Population Hoechst High Intensity Objects (%),[10],12%
same,Population Membrane Permeable-Phenotype (%),[10],10%
same,Population Mitochondria Different-Phenotype (%),[10],2%
same,Population Mitotic Cells (%),[10],25%
same,Population Normal (%),[10],87%
same,Population Pyknosed Nuclei (%),[10],5%
same,Population Tubulin-Different-Phenotype (%),[10],10%
same,Total Cell Count,[10],88
same,Population Apoptotic (%),[11],50%
same,Population Fragmented Nuclei (%),[11],42%
same,Population Healthy Nuclei (%),[11],37%
same,Population Hoechst High Intensity Objects (%),[11],19%
same,Population Membrane Permeable-Phenotype (%),[11],19%
same,Population Mitochondria Different-Phenotype (%),[11],61%
same,Population Mitotic Cells (%),[11],50%
same,Population Normal (%),[11],80%
same,Population Pyknosed Nuclei (%),[11],20%
same,Population Tubulin-Different-Phenotype (%),[11],80%
same,Total Cell Count,[11],87
same,Population Apoptotic (%),[12],33%
same,Population Fragmented Nuclei (%),[12],48%
same,Population Healthy Nuclei (%),[12],49%
same,Population Hoechst High Intensity Objects (%),[12],9%
same,Population Membrane Permeable-Phenotype (%),[12],18%
same,Population Mitochondria Different-Phenotype (%),[12],12%
same,Population Mitotic Cells (%),[12],66%
same,Population Normal (%),[12],90%
same,Population Pyknosed Nuclei (%),[12],2%
same,Population Tubulin-Different-Phenotype (%),[12],92%
same,Total Cell Count,[12],122
